Measured values from ChEMBL document CHEMBL3120069, “Chemical genetics-based discovery of indole derivatives as HCV NS5B polymerase inhibitors” (Eur J Med Chem, 2014).

Legend:
Hepatitis C virus [1] = assay: Antiviral activity against Hepatitis C virus Con1 Bart79I genotype 1b expressing NS5A S2204I mutant infected in human Huh7.5 cells assessed as inhibition of viral RNA replication at 10 uM by real time qRT-PCR analysis; type: functional, organism-based; conditions: Hepacivirus hominis, subtype 1b Con1 Bart79I, Huh-7, TDE = time-dependent effect
Summary of the method: (§1)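 Huh7.5 cells stably carrying Bart79I genotype 1b subgenomic replicon (G418 750 mg/ml selection, 3 weeks), 3×10⁵ cells/well with DMSO or compound. Dose series over 72 h, or 10 M for increasing periods. Viral and host GAPDH RNA measured by real-time qRT-PCR. EC50 and T1/2 taken from response curves of triplicate experiments.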

Hepatitis C virus [2] = assay: Antiviral activity against Hepatitis C virus JFH-1 J6 genotype 2a infected in human Huh7.5 cells assessed as inhibition of viral core synthesis after 120 hrs by Western blot analysis; type: functional, organism-based
Summary of the method: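 J6/JFH1 RNA-transfected Huh7.5 cells, 1.5 × 10⁵ per well, given DMSO or increasing concentrations for 120 h. RIPA lysates with protease inhibitors, protein by Bradford; HCV core and β-actin by Western blot, core normalised to β-actin. EC50 from dose-response.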

Hepatitis C virus [3] = assay: Antiviral activity against Hepatitis C virus JFH-1 J6 genotype 2a infected in human Huh7.5 cells assessed as inhibition of viral RNA replication after 72 hrs by luciferase reporter gene assay; type: functional, organism-based, Hepacivirus hominis; conditions: subtype 2a JFH1 J6, Huh-7, 72 h
Hepatitis C virus [4] = assay: Antiviral activity against Hepatitis C virus Con1 Bart79I genotype 1b expressing NS5A S2204I mutant infected in human Huh7.5 cells assessed as inhibition of viral RNA replication after 72 hrs by real time qRT-PCR analysis; type: functional, organism-based; conditions: subtype 1b Con1 Bart79I; summary of the method: as §1
Hepatitis C virus [5] = assay: Antiviral activity against Hepatitis C virus Con1 Bart79I genotype 1b expressing YFP infected in human Huh7.5 cells assessed as inhibition of NS5A S2204I mutant synthesis after 120 hrs by FACS analysis; type: functional, organism-based; conditions: subtype 1b Con1 Bart79I
Summary of the method: (§2)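 Huh7.5 cells stably carrying Bart79I-YFP subgenomic replicon (G418 selection), treated with DMSO or compound. Dose series over 5 days (120 h), or 10 M with sampling at 24, 48, 72 h. Cells washed, resuspended in PBS, and NS5A-YFP-positive cells counted by FACS. EC50 and T1/2 taken from response curves.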

Hepatitis C virus [6] = assay: Antiviral activity against Hepatitis C virus Con1 Bart79I genotype 1b expressing YFP infected in human Huh7.5 cells assessed as NS5A S2204I mutant synthesis at 10 uM after 24 hrs by FACS analysis (reference value: 52.2%); type: functional, Hepacivirus hominis, subtype 1b Con1 Bart79I, Huh-7; summary of the method: as §2
Hepatitis C virus [7] = assay: Antiviral activity against Hepatitis C virus Con1 Bart79I genotype 1b expressing YFP/NS5A S2204I mutant infected in human Huh7.5 cells assessed as inhibition of viral RNA replication after 72 hrs by real time qRT-PCR analysis; conditions: subtype 1b Con1 Bart79I, Huh-7, 72 h
[8] = Selectivity ratio of EC50 for Hepatitis C virus JFH-1 J6 genotype 2a to EC50 for Hepatitis C virus Con1 Bart79I genotype 1b expressing NS5A S2204I mutant; type: functional
Hepatitis C virus [9] = assay: Antiviral activity against Hepatitis C virus Con1 Bart79I genotype 1b expressing NS5A S2204I mutant infected in human Huh7.5 cells assessed as time required for reducing viral RNA level by half at 10 uM by real time qRT-PCR analysis; type: functional, organism-based; conditions: Hepacivirus hominis, subtype 1b Con1 Bart79I, Huh-7; summary of the method: as §1
Hepatitis C virus [10] = assay: Antiviral activity against Hepatitis C virus Con1 Bart79I genotype 1b expressing YFP infected in human Huh7.5 cells assessed as NS5A S2204I mutant synthesis at 5 uM after 120 hrs by FACS analysis (reference value: 66%); type: functional, Hepacivirus hominis, subtype 1b Con1 Bart79I, Huh-7; summary of the method: as §2

Which inhibition (Hepatitis C virus [1]) does the source give for `C/C(=C\c1c[nH]c2ccc(C#N)cc12)C(=O)Nc1ccc(C(C)(C)C)cc1` here?
Its inhibition is “tde”.

What about the inhibition (Hepatitis C virus [2]; Hepacivirus hominis, subtype 2a JFH1 J6, Huh-7) of the same molecule?
The inhibition was “Dose-dependent effect”.

What about the EC50 (Hepatitis C virus [2]; subtype 2a JFH1 J6, Huh-7, 120 h) of the same molecule?
The EC50 was 2 µM.

What about the EC50 (Hepatitis C virus [3]) of the same molecule?
The EC50 was 1.1 µM.

And the EC90 (Hepatitis C virus [3])?
The EC90 was 2.1 µM.

And the inhibition (Hepatitis C virus [4]; Hepacivirus hominis, Huh-7)?
The inhibition was “Dose-dependent effect”.

And the EC50 (Hepatitis C virus [4]; Huh-7, 72 h)?
The EC50 was 0.6 µM.

What about the inhibition (Hepatitis C virus [5]; Hepacivirus hominis, Huh-7) of the same molecule?
Its inhibition is “Dose-dependent effect”.

What about the EC50 (Hepatitis C virus [5]; Huh-7, 120 h) of the same molecule?
Its EC50 is 1.03 µM.

What about the Activity (Hepatitis C virus [6]) of the same molecule?
Its Activity is 32.2%.

And the EC50 (Hepatitis C virus [7])?
The EC50 was 4.77 µM.

And the “Ratio EC50” value [8]?
Its value is 3.2.

What about the T1/2 (Hepatitis C virus [9]) of the same molecule?
Its T1/2 is 31.5 h.

And the Activity (Hepatitis C virus [10])?
The Activity was 0.7%.
